Assay results published in paper PMC5644278 (Alzheimer's & Dementia : Translational Research & Clinical …, 2016).

Legend:
[1] = Pharmacokinetics of Gln-1062 in female Wistar rats; type: in vivo; settings: brain, 5.0 mg/kg Gln-1062 IV
[2] = test system: healthy male subjects; experiment: Face encoding and recognition task, single dose; type: in vivo, human
How it was run: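 Single intranasal dose in a double-dummy design (11 mg young males; 22 or 33 mg elderly males; 6 per dose) or nasal placebo. The face encoding and recognition task was done before dosing and 1 h 45 min after the nasal dose, in a quiet room, one subject per session. Each active group was compared with age-matched placebo by mixed-model ANOVA.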

[3] = test system: Wistar rats; experiment: 28-day intranasal toxicity study; type: in vivo
[4] = test system: healthy male subjects; experiment: Treatment emergent adverse events, single dose study; type: in vivo, human; settings: for Any event (treatment emerging adverse events) / Headache / Nasal discomfort / Rhinorrhea / Sneezing / Cold sweat or hyperhidrosis / Nausea / Vomiting / Diarrhea: number of subjects, percentage in parentheses
[5] = Gln-1062 5.5 mg, healthy young males
[6] = Gln-1062 5.5 mg, healthy young subjects
[7] = Gln-1062 11 mg, healthy young males
[8] = Gln-1062 11 mg, healthy young subjects
[9] = Gln-1062 22 mg, healthy elderly males
[10] = Gln-1062 22 mg, healthy elderly subjects
[11] = Gln-1062 33 mg, healthy elderly males
[12] = Gln-1062 33 mg, healthy elderly subjects
[13] = Gln-1062 44 mg, healthy elderly males
[14] = Gln-1062 44 mg, healthy elderly subjects

In the case of `COc1ccc2c3c1O[C@H]1C[C@@H](OC(=O)c4ccccc4)C=C[C@@]31CCN(C)C2` [Gln-1062], the AUClast [1] was 9717 ng·h/g, the “Face: number correct” value ([2]; Gln-1062 5.5 mg vs Placebo, healthy young males) was −0.77 (−4.17 to 2.64) P = .6332 and the “Face: number correct” value ([2]; Gln-1062 11 mg vs Placebo, healthy young males) was 4.54 (1.22 to 7.87) P = .0116. The “Face: number correct” value ([2]; Gln-1062 22 mg vs Placebo, healthy elderly males) was −2.58 (−7.22 to 2.06) P = .2642, the “Face: number correct” value ([2]; Gln-1062 33 mg vs Placebo, healthy elderly males) was −0.54 (.5.15 to 4.08) P = .8135 and the “Face: number correct” value ([2]; Gln-1062 44 mg vs Placebo, healthy elderly males) was −1.63 (−6.30 to 3.05) P = .4822. For the same compound, the human equivalent dose ([3]; estimated from the rat NOAEL) was 48 mg, the NOAEL ([3]; intranasal, 28-day, Wistar rats) was 5 mg/kg and the “Any event (treatment emerging adverse events)” value (shortened to “Any event”) [4, 5] was 6 (100). For the same compound, the Headache [4, 5] was 2 (33.3), the Nasal discomfort [4, 5] was 6 (100) and the Rhinorrhea [4, 5] was 2 (33.3). For the same compound, the Sneezing [4, 5] was 1 (16.7), the “Diarrhea, incidence” value [4, 6] was “did not occur” and the “Vomiting, incidence” value [4, 6] was “did not occur”. The “Cold sweat or hyperhidrosis, incidence” value ([4]; Gln-1062 11 mg) was 16.7%, the “Nausea, incidence” value [4, 7] was 16.7% and the “Any event” value [4, 7] was 6 (100). For the same compound, the “Cold sweat or hyperhidrosis” value [4, 7] was 1 (16.7), the Headache [4, 7] was 2 (33.3) and the Nasal discomfort [4, 7] was 6 (100). The Nausea [4, 7] was 1 (16.7), the Rhinorrhea [4, 7] was 4 (66.7) and the Sneezing [4, 7] was 1 (16.7). The Vomiting [4, 7] was 1 (16.7), the “Diarrhea, incidence” value [4, 8] was “did not occur” and the “Vomiting, incidence” value [4, 8] was 16.7%. For the same compound, the “Nausea, incidence” value [4, 9] was 16.7%, the “Any event” value [4, 9] was 5 (83.3) and the Diarrhea [4, 9] was 1 (16.7). The Headache [4, 9] was 3 (50), the Nasal discomfort [4, 9] was 4 (66.7) and the Nausea [4, 9] was 1 (16.7). The Rhinorrhea [4, 9] was 2 (33.3), the Sneezing [4, 9] was 1 (16.7) and the “Diarrhea, incidence” value [4, 10] was 16.7%. For the same compound, the “Vomiting, incidence” value [4, 10] was “did not occur at all”, the “Any event” value [4, 11] was 5 (83.3) and the Diarrhea [4, 11] was 1 (16.7). The Headache [4, 11] was 2 (33.3), the Nasal discomfort [4, 11] was 4 (66.7) and the Nausea [4, 11] was 3 (50). The Rhinorrhea [4, 11] was 1 (16.7), the Sneezing [4, 11] was 1 (16.7) and the Vomiting [4, 11] was 2 (33.3). For the same compound, the “Diarrhea, incidence” value [4, 12] was 16.7%, the “Vomiting, incidence” value [4, 12] was 33.3% and the “Cold sweat or hyperhidrosis, incidence” value ([4]; Gln-1062 44 mg) was 50%. The “Any event” value [4, 13] was 5 (83.3), the “Cold sweat or hyperhidrosis” value [4, 13] was 3 (50) and the Diarrhea [4, 13] was 1 (16.7). The Nasal discomfort [4, 13] was 3 (50), the Nausea [4, 13] was 3 (50) and the Rhinorrhea [4, 13] was 3 (50). The Sneezing [4, 13] was 3 (50), the Vomiting [4, 13] was 2 (33.3) and the “Diarrhea, incidence” value [4, 14] was 16.7%. For the same compound, the “Vomiting, incidence” value [4, 14] was 33.3%, the “Nausea, incidence” value ([4]; Gln-1062 at the highest dose levels (n = 3)) was 50% and the “single dose levels safe and well tolerated” value ([4]; intranasal single dose) was “up to 33 mg”.
